Assay results as given in article PMC4184708 (Pharmacology Research & Perspectives, 2014).
Each block holds one compound with its values, some of them ahead of it.

How the values were obtained:
Caco-2 cell monolayers = assay: Transepithelial apical to basolateral; format: in vitro ADME, human; conditions: Caco-2 monolayers, NaCl-reduced HBSS versus HBSS
Method in brief: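 Caco-2 cells (passages 10–18) were seeded at 8.9·10^4 cells cm−2 on 1.12 cm2 polycarbonate inserts (0.4 μm) and run 20 days post seeding, with TEER monitored. 1.0 mmol/L test compound was applied apically, alone or with amino acid or dipeptide inhibitors (35.0–152.5 mmol/L) in NaCl-reduced HBSS (mannitol to 270–310 mOsmol L−1), or with low fat infant formula 150 mg mL−1 in water. Controls were in HBSS and NaCl-reduced HBSS.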

Absorption rate constant = format: in vivo, male Sprague–Dawley rats; conditions: rats
Caco-2 cells = assay: Apical vigabatrin uptake in Caco-2 cells; format: in vitro ADME, human
Method in brief: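 Caco-2 cells (passages 10–18) were seeded at 8.9·10^4 cells cm−2 in 24-well plates and used 6 days post seeding. Low fat infant formula: 150 mg mL−1 was incubated 15 min at 37°C, centrifuged 15 min at 18000g and 4°C, and the supernatant was re-spun to remove lipids. Uptake rate is in nmol min−1 cm−2; n = 3–4.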

[1] = Pharmacokinetics of vigabatrin after iv or oral administration to rats; format: in vivo, male Sprague–Dawley rats
[2] = Acetaminophen deconvolution profiles and rate of gastric emptying; format: in vivo, male Sprague–Dawley rats; conditions: rats, deconvolution profile, after 30 min
[3] = Pharmacokinetics of acetaminophen; format: in vivo, male Sprague–Dawley rats; conditions: rats
[4] = Paracellular flux: A–B transport of [14C]-mannitol across Caco-2 cell monolayers; format: in vitro ADME; conditions: human
[5] = rats, vigabatrin 1.0 mg kg^−1 PO, formulation 1, dietary component none
[6] = rats, vigabatrin 1.0 mg kg^−1 PO, formulation 5, with Sar 200 mg kg^−1
[7] = rats, vigabatrin 1.0 mg kg^−1 PO, formulation 6, with BCH 200 mg kg^−1
[8] = rats, vigabatrin 10 mg kg^−1 PO, formulation 7, dietary component none
[9] = rats, vigabatrin 10 mg kg^−1 PO, formulation 10, with Sar 200 mg kg^−1
[10] = oral coadministration with 120 mg kg^−1 acetaminophen

SMILES: CC(=O)Nc1ccc(O)cc1 [acetaminophen]
- cumulative fraction of acetaminophen absorbed [2]: about 90%
- AUC(0-inf) ([3]; male, Sprague-Dawley, rat, plasma, iv, 120 mg/kg, AUC0–∞, acetaminophen 120 mg kg^−1 iv, formulation 00, dietary component none): 155000 ± 4000 ng·h/mL
- k el ([3]; male, Sprague-Dawley, rat, plasma, iv, 120 mg/kg, ke, acetaminophen 120 mg kg^−1 iv, formulation 00, dietary component none): 0.000306 s⁻¹
- Fabs ([3]; acetaminophen 120 mg kg^−1 iv, formulation 00, dietary component none): 100 ± 3%

SMILES: NC1(C(=O)O)CC2CCC1C2 (stereo not drawn) [BCH, 2-amino-2-norbornanecarboxylic acid]
- effect on the pharmacokinetic parameters of vigabatrin absorption ([1]; rats, oral administration of 1.0 mg kg^−1 vigabatrin): did not significantly alter

SMILES: CNCC(=O)O [Sar, sarcosine]
- effect on Cmax of acetaminophen [3, 10]: did not alter
- effect on tmax of acetaminophen [3, 10]: did not alter
- effect on tmax of vigabatrin ([1]; rats, oral coadministration with 1.0 and 10.0 mg kg^−1 vigabatrin): significant prolonging effect
- effect on Cmax of vigabatrin ([1]; rats, oral coadministration with vigabatrin): significantly decreased

Second part, the compound after the results:

- transport of vigabatrin in the apical to basolateral direction (Caco-2 cell monolayers): unaffected
- ka (Absorption rate constant; vigabatrin 1 mg kg^−1, DC fitted to eq. 9, with Low fat milk): 5.2 ± 0.3
- ka (Absorption rate constant; vigabatrin 1 mg kg^−1, DC fitted to eq. 9, with Milk): 5.3 ± 0.9
- ka (Absorption rate constant; vigabatrin 1 mg kg^−1, DC fitted to eq. 9, with Sar): 2.9 ± 0.2
- ka (Absorption rate constant; vigabatrin 1 mg kg^−1, PC fitted to eq. 10, with Low fat milk): 2.6 ± 0.1
- ka (Absorption rate constant; vigabatrin 1 mg kg^−1, PC fitted to eq. 10, with Milk): 2.8 ± 0.3
- ka (Absorption rate constant; vigabatrin 1 mg kg^−1, PC fitted to eq. 10, with Sar): 1.6 ± 0.1
- ka (Absorption rate constant; vigabatrin 1 mg kg^−1, deconvolution curve (DC) fitted to eq. 9, Control): 7.9 ± 1.9
- ka (Absorption rate constant; vigabatrin 10 mg kg^−1, DC fitted to eq. 9, with Low fat milk): 5.0 ± 0.3
- ka (Absorption rate constant; vigabatrin 10 mg kg^−1, DC fitted to eq. 9, with Milk): 4.1 ± 0.5
- ka (Absorption rate constant; vigabatrin 10 mg kg^−1, DC fitted to eq. 9, with Sar): 3.2 ± 0.2
- ka (Absorption rate constant; vigabatrin 10 mg kg^−1, PC fitted to eq. 10, with Low fat milk): 2.6 ± 0.1
- ka (Absorption rate constant; vigabatrin 10 mg kg^−1, PC fitted to eq. 10, with Milk): 2.6 ± 0.3
- ka (Absorption rate constant; vigabatrin 10 mg kg^−1, PC fitted to eq. 10, with Sar): 1.7 ± 0.1
- ka (Absorption rate constant; vigabatrin 10 mg kg^−1, deconvolution curve (DC) fitted to eq. 9, Control): 8.1 ± 2.3
- apical vigabatrin uptake rate (Caco-2 cells; apical pH 6.0, control): 1.01 ± 0.11 nmol min^−1 cm^−2
- apical vigabatrin uptake rate (Caco-2 cells; apical pH 6.0, in the presence of Gly-Gly): 0.48 ± 0.07 nmol min^−1 cm^−2
- apical vigabatrin uptake rate (Caco-2 cells; apical pH 6.0, in the presence of low fat infant formula): 0.53 ± 0.09 nmol min^−1 cm^−2
- apical vigabatrin uptake rate (Caco-2 cells; apical pH 7.4, control): 0.31 ± 0.04 nmol min^−1 cm^−2
- apical vigabatrin uptake rate (Caco-2 cells; apical pH 7.4, in the presence of Gly-Gly): 0.25 ± 0.03 nmol min^−1 cm^−2
- apical vigabatrin uptake rate (Caco-2 cells; apical pH 7.4, in the presence of low fat infant formula): 0.28 ± 0.06 nmol min^−1 cm^−2
- clearance ([1]; male, Sprague-Dawley, rat, plasma, iv, 1 mg/kg): 7.1 mL/min/kg
- AUC(0-inf) ([1]; male, Sprague-Dawley, rat, plasma, po, 10 mg/kg, AUC0–∞, rats, vigabatrin 10 mg kg^−1 PO, formulation 7, dietary component none): 17800 ± 808 ng·h/mL
- Cmax ([1]; male, Sprague-Dawley, rat, plasma, po, 10 mg/kg, Cmax, rats, vigabatrin 10 mg kg^−1 PO, formulation 7, dietary component none): 13600 ± 953 ng/mL
- k el ([1]; male, Sprague-Dawley, rat, plasma, po, 10 mg/kg, ke, rats, vigabatrin 10 mg kg^−1 PO, formulation 7, dietary component none): 0.000194 s⁻¹
- Tmax ([1]; male, Sprague-Dawley, rat, plasma, po, 10 mg/kg, tmax, median [Q1, Q3], rats, vigabatrin 10 mg kg^−1 PO, formulation 7, dietary component none): 19.8 min
- time of maximal plasma concentration (Cmax) after oral administration ([1]; rats, oral administration of 1.0 or 10.0 mg kg^−1 vigabatrin): 0.25 to 0.33 h
- CL [1, 5]: 9.68 ± 0.5 mL/min/kg
- Fabs [1, 5]: 72 ± 4%
- CL [1, 6]: 9.53 ± 0.383 mL/min/kg
- Fabs [1, 6]: 73 ± 3%
- CL [1, 7]: 9.13 ± 0.333 mL/min/kg
- Fabs [1, 7]: 76 ± 3%
- Fabs ([1]; rats, vigabatrin 1.0 mg kg^−1 iv, formulation 0, dietary component none): 100%
- CL [1, 8]: 9.45 ± 0.4 mL/min/kg
- Fabs [1, 8]: 74 ± 3%
- CL [1, 9]: 10.6 ± 0.533 mL/min/kg
- Fabs [1, 9]: 66 ± 3%
SMILES: C=CC(N)CCC(=O)O (stereo not drawn) [vigabatrin]

- Papp [4]: 0.16 ×10⁻⁶ cm/s
SMILES: OC[C@@H](O)[C@@H](O)[C@H](O)[C@H](O)CO [mannitol, D-[1-^14C]-mannitol]
